# Source: ChEMBL document CHEMBL1124743, “Development of a novel series of (2-quinolinylmethoxy)phenyl-containing compounds as high-affinity leukotriene receptor antagonists. 1. Initial structure-activity relationships” (J Med Chem, 1990)
# Calls of active or inactive are those of the source. The rule behind the calls is not given here.
# Columns and labels:
# [1] = target: Cysteinyl leukotriene receptor (Cavia porcellus); assay: Inhibition of the spasmogenic activity of LTD4 in guinea pig parenchymal strips.
# [2] = target: T1, Cysteinyl leukotriene receptor 1 (Cavia porcellus, UniProt Q2NNR5); assay: Binding affinity against Cysteinyl leukotriene D4 receptor from guinea pig lung was determined using [3H]LTD4 (0.2 nM)
# T1 sequence (Q2NNR5 whole entry): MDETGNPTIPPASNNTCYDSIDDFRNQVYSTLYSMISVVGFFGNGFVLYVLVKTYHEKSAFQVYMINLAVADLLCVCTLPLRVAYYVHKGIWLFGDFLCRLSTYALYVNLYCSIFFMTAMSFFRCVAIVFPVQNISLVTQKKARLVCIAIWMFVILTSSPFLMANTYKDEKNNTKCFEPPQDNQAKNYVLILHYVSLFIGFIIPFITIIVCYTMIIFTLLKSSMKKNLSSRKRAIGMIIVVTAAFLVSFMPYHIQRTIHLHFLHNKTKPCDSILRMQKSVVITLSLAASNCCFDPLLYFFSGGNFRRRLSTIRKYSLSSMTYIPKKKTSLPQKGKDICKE
# Method in brief: (§1)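 Membranes from guinea pig lung were incubated with 0.2 nM [3H]LTD4. Ki was derived from an IC50 read graphically, using at least four compound concentrations run in duplicate. Single-concentration values are % inhibition of specific binding at the stated concentration. Results are mean ± SEM with N separate experiments.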
# Cavia porcellus [3] = species: Cavia porcellus; assay: Oral activity expressed as effective dose in leukotriene mediated anaphylaxis assay in guinea pig; format: functional
# Method in brief: (§2)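 Immunized guinea pigs were pretreated with pyrilamine, propranolol and indomethacin, given compound orally, then challenged with aerosolized ovalbumin. Mortality was the end point. ED50 was determined graphically from at least three doses with at least six animals per dose. Other values are % inhibition at the indicated mg/kg dose.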
# Cavia porcellus [4] = species: Cavia porcellus; assay: Compound was evaluated for its effect on histamine induced contractions of guinea pig peripheral lung strips; No significant effect up to 50 uM; format: functional
# Cavia porcellus [5] = species: Cavia porcellus; assay: Compound was evaluated for its effect on LTC4 induced contractions of guinea pig peripheral lung strips; format: functional
# Method in brief: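 Guinea pig lung parenchymal strips were suspended in a tissue bath and contracted with 0.2 nM LTC4. IC50 was determined graphically from at least four concentrations. Results are mean ± SEM with N separate experiments, or % inhibition at the stated concentration.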
# Cavia porcellus [6] = species: Cavia porcellus; assay: Half life was determined; details: guinea pig
# Cavia porcellus [7] = assay: Effective dose to antagonize antigen induced bronchoconstrictive response (intraduodenal administration); format: functional
# Method in brief: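 Actively sensitized guinea pigs were pretreated with indomethacin, pyrilamine and propranolol, then given compound intraduodenally and challenged with iv ovalbumin. Inhibition of bronchoconstriction was measured. ED50 is reported with 95% CI.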
# Cavia porcellus [8] = assay: Effective dose to antagonize bronchoconstrictive response of LTD4 at 0.8 ug/kg (i.v.); format: functional; details: Lung, iv
# [9] = target: T1, Cysteinyl leukotriene receptor 1; assay: Compound was evaluated for inhibition against binding of [3H]LTD4 to Cysteinyl leukotriene D4 receptor
# Method in brief: as §1
# Cavia porcellus [10] = species: Cavia porcellus; assay: Compound was evaluated for its effect on LTE4 induced contractions of guinea pig peripheral lung strips; format: functional
# Cavia porcellus [11] = species: Cavia porcellus; assay: Compound was evaluated for its effect on methacholine induced contractions of guinea pig peripheral lung strips; No significant effect up to 50 uM; format: functional
# Cavia porcellus [12] = species: Cavia porcellus; assay: Compound was evaluated for its effect on PGF2-alpha induced contractions of guinea pig peripheral lung strips; No significant effect up to 50 uM; format: functional
# Cavia porcellus [13] = species: Cavia porcellus; assay: Oral activity expressed as effective dose in LTD4-induced wheal assay in guinea pig; format: functional
# Method in brief: (§3)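 Guinea pigs received compound orally 60 min before intradermal LTD4 challenge, and wheal formation was scored. ED50 came from linear regression over at least three doses, with at least five animals per point. Other values are % inhibition at the indicated mg/kg dose.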
# [14] = system: Arachidonate 5-lipoxygenase (Cavia porcellus); assay: Percent inhibition against 5-lipoxygenase from guinea pig polymorphonuclear […]; details: concentration not given here
# Cavia porcellus [15] = species: Cavia porcellus; assay: Compound was evaluated for its effect on LTD4 induced contractions of guinea pig peripheral lung strips; format: functional
# [16] = system: Cysteinyl leukotriene receptor (Cavia porcellus); assay: inhibition of the spasmogenic activity of LTD4 in guinea pig parenchymal strips at 10 uM.
# [17] = target: T2, Cysteinyl leukotriene receptor 1 (Cavia porcellus) (UniProt Q2NNR5); assay: Binding affinity at 10 uM against Cysteinyl leukotriene D4 receptor from guinea pig lung by [3H]LTD4 (0.2 nM) displacement.
# T2 sequence (whole entry): T1 sequence (Q2NNR5 whole entry)
# Method in brief: as §1
# Cavia porcellus [18] = species: Cavia porcellus; assay: Ability to inhibit the spasmogenic activity of LTD4 in guinea pig parenchymal strips at 10 uM; format: functional
# [19] = target: T2, Cysteinyl leukotriene receptor 1 (Cavia porcellus); assay: Binding affinity against Cysteinyl leukotriene D4 receptor from guinea pig lung was determined using [3H]LTD4 (0.2 nM) at compound concentration of 1 uM
# Method in brief: as §1
# Cavia porcellus [20] = species: Cavia porcellus; assay: Oral activity expressed as percent inhibition in leukotriene mediated anaphylaxis assay in guinea pig at 60 uM; format: functional; details: in the assay text read “60 mg/kg” for “60 uM”
# Method in brief: as §2
# Cavia porcellus [21] = species: Cavia porcellus; assay: Oral activity expressed as percent inhibition in LTD4-induced wheal assay in guinea pig at 9 uM; format: functional; details: in the assay text read “at 9 mg/kg” for “at 9 uM”
# Method in brief: as §3
# Cavia porcellus [22] = species: Cavia porcellus; assay: Ability to inhibit the spasmogenic activity of LTC4 in guinea pig parenchymal strips at 1 uM
# Cavia porcellus [23] = assay: Oral activity expressed as percent inhibition in LTD4-induced wheal assay in guinea pig at 18 mg/kg
# Cavia porcellus [24] = species: Cavia porcellus; assay: Oral activity expressed as percent inhibition in LTD4-induced wheal assay in guinea pig at 10 uM; format: functional; details: in the assay text read “at 10 mg/kg” for “at 10 uM”
# Method in brief: as §3
# Cavia porcellus [25] = species: Cavia porcellus; assay: Oral activity expressed as percent inhibition in leukotriene mediated anaphylaxis assay in guinea pig at 30 uM; format: functional; details: in the assay text read “30 mg/kg” for “30 uM”
# Method in brief: as §2
Structure (SMILES),IC50 [1],Ki [2],inhibition [16],inhibition [17],also measured
c1ccc2nc(COc3ccc(Cc4nnn[nH]4)cc3)ccc2c1,1000 nM,275 nM,–,–,–
c1cc(OCCCc2nnn[nH]2)cc(OCc2ccc3ccccc3n2)c1,79 nM,42 nM,–,–,ED50 (Cavia porcellus [3]): 16 mg/kg; Activity (Cavia porcellus [4]): inactive; Kb (Cavia porcellus [5]): ~90 nM; half-life (Cavia porcellus [6]): ~4 h; ED50 (Cavia porcellus [7]): 2.5 mg/kg; ED50 (Cavia porcellus [8]): 1.1 mg/kg; Ki [9]: 42 nM; Kb (Cavia porcellus [10]): ~90 nM; Activity (Cavia porcellus [11]): inactive; Activity (Cavia porcellus [12]): inactive; ED50 (Cavia porcellus [13]): 6.9 mg/kg; inhibition [14]: 9%; Kb (Cavia porcellus [15]): ~90 nM
c1ccc2[nH]c(COc3ccc(OCCCc4nnn[nH]4)cc3)nc2c1,–,–,42%,28%,–
CCOC(=O)CCCOc1ccc(OCc2ccc3ccccc3n2)cc1,2000 nM,500 nM,–,–,–
c1ccc2nc(COc3ccc(OCCCc4nnn[nH]4)cc3)ncc2c1,–,500 nM,75%,–,–
c1cc(OCCCc2nnn[nH]2)cc(OCc2cc3ccccc3cn2)c1,–,–,–,45%,inhibition at 10 µM (Cavia porcellus [18]): 68%
CCOC(=O)c1ccc(COc2ccc(OCCCc3nnn[nH]3)cc2)nc1,–,–,41%,35%,–
O=C(O)c1ccc(COc2ccc(OCCCc3nnn[nH]3)cc2)nc1,–,–,22%,30%,–
c1ccc(OCc2ccc3ccccc3n2)c(OCCCc2nnn[nH]2)c1,–,3300 nM,–,–,–
c1ccc2sc(COc3ccc(OCCCc4nnn[nH]4)cc3)nc2c1,–,240 nM,59%,–,–
c1ccc2c(c1)CCC(COc1ccc(OCCCc3nnn[nH]3)cc1)N2 (stereo not given),–,–,22%,–,–
c1ccc2nc(COc3ccc(CCc4nnn[nH]4)cc3)ccc2c1,280 nM,160 nM,–,–,–
c1ccc2c(COc3ccc(OCCCc4nnn[nH]4)cc3)nccc2c1,–,–,–,–,inhibition [19]: 7%
c1cc(OCCCc2nnn[nH]2)cc(OCc2ccc3ccccc3c2)c1,–,–,12%,0%,–
CCc1ccc(OCc2ccc3ccccc3n2)cc1OCCCc1nnn[nH]1,250 nM,240 nM,–,–,–
c1cc(OCCCc2nnn[nH]2)cc(OCc2cnc3ccccc3c2)c1,–,–,-10%,15%,–
c1ccc(COc2cccc(OCCCc3nnn[nH]3)c2)nc1,–,–,18%,10%,–
Cc1cc(OCc2ccc3ccccc3n2)ccc1OCCCc1nnn[nH]1,–,170 nM,–,–,–
c1ccc(OCc2ccc3ccccc3n2)cc1,–,1000 nM,–,–,–
O=C(NCc1ccc2ccccc2n1)c1ccc(OCCCc2nnn[nH]2)cc1,–,–,-3%,18%,–
O=C(CCCOc1ccc(OCc2ccc3ccccc3n2)cc1)NS(=O)(=O)c1ccccc1,19 nM,31 nM,–,–,Inhibition (Cavia porcellus [20]): 64%; Inhibition (Cavia porcellus [21]): 24%

Structure (SMILES),IC50 [1],Ki [2],inhibition [16],inhibition [17],also measured
O=C(Nc1ccc2ccccc2n1)c1ccc(OCCCc2nnn[nH]2)cc1,–,–,43%,33%,–
c1ccc(COc2cccc(OCCCc3nnn[nH]3)c2)cc1,–,–,9%,12%,–
c1ccc(-c2cccc(COc3ccc(OCCCc4nnn[nH]4)cc3)n2)cc1,–,–,50%,48%,–
Cc1cc(OCCCc2nnn[nH]2)cc(OCc2ccc3ccccc3n2)c1,–,640 nM,–,–,inhibition at 1 µM (Cavia porcellus [22]): 20%
c1ccc(COc2ccc(OCCCc3nnn[nH]3)cc2OCc2ccc3ccccc3n2)cc1,–,–,44%,57%,–
O=C(O)CCCOc1cccc(OCc2ccc3ccccc3n2)c1,–,–,–,–,ED50 (Cavia porcellus [3]): 20 mg/kg; ED50 (Cavia porcellus [13]): 7.2 mg/kg
c1ccc2nc(CSc3ccc(OCCCc4nnn[nH]4)cc3)ccc2c1,–,540 nM,–,–,–
c1cc(OCc2ccc3ccccc3n2)cc(-c2nn[nH]n2)c1,200 nM,115 nM,–,–,ED50 (Cavia porcellus [3]): 145 mg/kg
O=C(O)CCCOc1ccc(OCc2ccc3ccccc3n2)cc1,800 nM,1200 nM,–,–,–
O=C(Nc1ccc(OCCCc2nnn[nH]2)cc1)c1ccc2ccccc2n1,–,–,4%,25%,–
c1ccc2nc(COc3ccc(OCCCc4nnn[nH]4)cc3)ccc2c1,250 nM,69 nM,–,–,ED50 (Cavia porcellus [3]): 50 mg/kg; half-life (Cavia porcellus [6]): ~4 h; ED50 (Cavia porcellus [13]): 7 mg/kg
c1cc(OCCCCc2nnn[nH]2)cc(OCc2ccc3ccccc3n2)c1,120 nM,75 nM,–,–,Inhibition (Cavia porcellus [3]): 64%
c1cc(OCc2ccc3ccccc3n2)cc(OCc2nn[nH]n2)c1,140 nM,85 nM,–,–,Inhibition (Cavia porcellus [20]): 67%; Inhibition (Cavia porcellus [23]): 18%
c1ccc2nc(COc3ccc(CCCCc4nnn[nH]4)cc3)ccc2c1,–,–,–,–,Inhibition (Cavia porcellus [24]): 35%
c1ccc(-c2ccc(COc3cccc(OCCCc4nnn[nH]4)c3)nc2)cc1,–,–,22%,58%,–
c1ccc2sc(COc3ccc(OCCCc4nnn[nH]4)cc3)cc2c1,–,–,36%,9%,–
c1ccc2nc(COCc3ccc(OCCCc4nnn[nH]4)cc3)ccc2c1,–,1200 nM,–,–,–
CCCCCC(O)c1cccc(OCc2ccc3ccccc3n2)c1 (stereo not given) [REV-5901],–,1500 nM,–,–,–
CCOC(=O)CCCOc1cccc(OCc2ccc3ccccc3n2)c1,600 nM,160 nM,–,–,Inhibition (Cavia porcellus [25]): 83%; ED50 (Cavia porcellus [13]): 15 mg/kg
c1ccc(Oc2cccc(COc3cccc(OCCCc4nnn[nH]4)c3)n2)cc1,–,–,9%,48%,–
c1ccc2nc(COc3ccc(SCCCc4nnn[nH]4)cc3)ccc2c1,25 nM,31 nM,–,–,Inhibition (Cavia porcellus [24]): 23%
